Data on 13 compounds can be found in article PMC6044914 (ACS Omega, 2017).

Data set [1] is described as follows: Pharmacokinetic profiling in the rat. The data set is classed as in vivo. The note with it: plasma; for bioavailability: oral; for AUC: po.
A further data set deals with S. aureus RN4220. In words: Spectrum, MIC99 by serial dilution agar method. The data set is classed as cell-based, Staphylococcus aureus. The note with it: for MIC: Staphylococcus aureus, RN4220, read-out: MIC (μM) St. aureus. A digest of the protocol: (§1)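 Serial-dilution agar MIC99 with test compound in the agar. Organisms were grown on different media: B. subtilis Marburg on nutrient agar, E. coli DH5α and S. aureus RN4220 on LB agar, M. smegmatis mc2155 on Middlebrook 7H10 + 10% v/v OADC, P. aeruginosa BAA 47 PA0 on tryptic soy agar, S. cerevisiae Y187 on YPD agar. Late-log culture was plated and incubated at 37 °C until large colonies formed on no-compound plates. MIC99 is the lowest concentration giving <1% growth.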

Data set [2] concerns M. tuberculosis H37Rv (London Pride). In words: microbe, parasite or virus in culture. The data set is classed as cell-based, Mycobacterium tuberculosis. As to conditions: for MIC: Mycobacterium tuberculosis, H37RV; for activity against M. tuberculosis (in words): SAR discussion.
For a further data set, the system named is E. coli DH5α. The data set can be described thus: Spectrum, MIC99 by serial dilution agar method. Type of data set: cell-based. The note with it: Escherichia coli, read-out: MIC (μM) E. coli. A digest of the protocol:
as §1

In a further data set the test system is S. cerevisiae Y187. The data set can be described thus: Spectrum, MIC99 by serial dilution agar method. The note with it: for MIC: Saccharomyces cerevisiae, Y187, read-out: MIC (μM) Sa. cerevisiae. Type of data set: cell-based, Saccharomyces cerevisiae. A digest of the protocol: as §1
A further data set deals with Vero cells. As to conditions: African green monkey.
The next data set relates to P. aeruginosa BAA 47 PA0. In words: Spectrum, MIC99 by serial dilution agar method. The data set is classed as cell-based. The note with it: Pseudomonas aeruginosa, BAA47, read-out: MIC (μM) P. aeruginosa. A digest of the protocol: as §1
Data set [3] concerns replicating M. tuberculosis. The data set can be described thus: Kill kinetics in replicating conditions. The note with it: for bactericidal activity against replicating M. tuberculosis (in words): aerobic conditions; for concentration at which bactericidal, replicating M. tuberculosis: bactericidal = at least 3 logs kill in 21 days. Type of data set: cell-based, Mycobacterium tuberculosis.

In the next data set the test system is B. subtilis Marburg. In words: Spectrum, MIC99 by serial dilution agar method. Type of data set: cell-based. The note with it: Bacillus subtilis, read-out: MIC (μM) B. subtilis. The method in brief:
as §1

Data set [4] deals with nonreplicating M. tuberculosis (nutrient starvation). The note with it: previous work; cited from earlier work.
For data set [5] the following is noted: rats; rapidly metabolized; cited from earlier work.
In data set [6] the test system is nonreplicating M. tuberculosis (nutrient starvation). The data set can be described thus: Kill kinetics under starvation. Type of data set: cell-based, Mycobacterium tuberculosis. As to conditions: for concentration at which bactericidal, nonreplicating M. tuberculosis: concentrations as low as.
In a further data set the test system is M. smegmatis mc^2155. The data set can be described thus: Spectrum, MIC99 by serial dilution agar method. Type of data set: cell-based, Mycobacterium smegmatis. The method in brief:
as §1

Each structure is given as a SMILES string. In brackets after ≈: the same amount, converted by molar mass. Read-outs that look alike come from different tables or passages of the source.

What is called Vd is a proportionality between amount in the body and measured concentration, not a real space. What is called clearance is the rate of elimination divided by the concentration. As usually defined, the bioavailability is dose-corrected exposure relative to a reference, in per cent. For `Cc1cccc(C(=O)Nc2ncc([N+](=O)[O-])s2)c1O` [compound 13, 2-Hydroxy-3-methyl-N-(5-nitrothiazol-2-yl)benzamide], in data set [1], the Vd is 0.16 ± 0.012 L/kg, the clearance is 0.538 ± 0.0306 L/h/kg and the bioavailability worked out at 72.5 ± 18.4%.
In the case of `CCC(C)(C)C(=O)Oc1ccccc1C(=O)Nc1ncc([N+](=O)[O-])s1` [compound 8, 2-((5-Nitrothiazol-2-yl)carbamoyl)phenyl 2,2-Dimethylbutanoate], the MIC in the data set with S. aureus RN4220 was greater than 50 µM; in [2] (120 h), 1.4 ± 0.07 µM (≈ 0.509 µg/mL); in the data set on E. coli DH5α, greater than 25 µM; in the data set with S. cerevisiae Y187 it was greater than 100 µM; in the data set with P. aeruginosa BAA 47 PA0 it was greater than 100 µM; in the data set with B. subtilis Marburg, 1 µM (≈ 0.363 µg/mL). The “improvement in activity relative to 1” value in data set [2] was 10 fold. Besides, in [2], the “activity against M. tuberculosis (in words)” value is reported as “showed activity”. In the data set with Vero cells, the “TC50” value was 6.2 µM. For the same compound, the “bactericidal activity against replicating M. tuberculosis (in words)” value in data set [3] is on record as “rapidly bactericidal”. The “kill of replicating M. tuberculosis” value in data set [3] (in 7 days at 10× MIC) is greater than 4 log.
In the case of `CC(=O)Oc1ccccc1C(=O)Nc1ncc([N+](=O)[O-])s1` [compound 1, 2-(5-Nitrothiazol-2-ylcarbamoyl)phenyl Acetate, reference compound], the MIC in data set [2] (120 h) and in data set [2] (read-out: minimum inhibitory concentration (MIC)) was 14 µM each time. The “TC50” value in the data set with Vero cells was greater than 20 µM. Further, in data set [4], the “activity against nonreplicating or persistent M. tuberculosis (in words)” value is given as “good activity”. Besides, the “detection in plasma or urine” value in data set [5] is “not detectable”.
Consider `O=C(Nc1ccccc1)Nc1ncc([N+](=O)[O-])s1` [compound 37, 1-(5-Nitrothiazol-2-yl)-3-phenylurea], for which the “susceptibility of S. aureus (in words)” value with S. aureus RN4220 is “sensitive”. Further, the MIC with S. aureus RN4220 is 50 µM (≈ 13.2 µg/mL); in data set [2], 17 ± 4.2 µM (≈ 4.49 µg/mL); in the data set with E. coli DH5α, greater than 100 µM; in the data set with S. cerevisiae Y187, greater than 100 µM; in the data set on P. aeruginosa BAA 47 PA0, greater than 100 µM; in the data set on B. subtilis Marburg it was 50 µM (≈ 13.2 µg/mL). The “activity against M. tuberculosis (in words)” value in data set [2] is recorded as “comparable activity to the parent compound 1”. Further, the “bactericidal activity under nonreplicating conditions (in words)” value in data set [6] is “bactericidal activity”. Also, in data set [6], the “concentration at which bactericidal, nonreplicating M. tuberculosis” value is no more than 1.25 × MIC. The “bactericidal activity against replicating M. tuberculosis (in words)” value in [3] is given as “bactericidal activity”. For the same compound, in data set [3], the “concentration at which bactericidal, replicating M. tuberculosis” value is “equivalent to the MIC”. For the same compound, the “kill of replicating M. tuberculosis” value in [3] (in 21 days, at concentrations equivalent to the MIC) was “at least 3 logs”.
On to `O=C(Nc1ncc([N+](=O)[O-])s1)c1ccccc1` [compound 4, N-(5-nitrothiazol-2-yl)benzamide], for which, in data set [1], the Vd is 0.18 ± 0.006 L/kg, the clearance was 0.366 ± 0.03 L/h/kg and the bioavailability was found to be 63.5 ± 6.9%.
In general, AUC refers to the area under the concentration-time curve, a measure of exposure. With `O=C(Nc1ncc([N+](=O)[O-])s1)c1ccccc1O` [compound 2, 2-Hydroxy-N-(5-nitrothiazol-2-yl)benzamide, reference compound], in [1], the Vd turned out to be 0.698 ± 0.327 L/kg, the clearance was determined as 3.45 ± 0.198 L/h/kg, the bioavailability is 5.8 ± 0.1% and the AUC turned out to be 0.167 ± 0.01 µg·h/mL. Moreover, in data set [2] (120 h), the MIC came out at 20 µM (≈ 5.3 µg/mL). Besides, the “TC50” value with Vero cells is greater than 20 µM.
Take `O=C(O)c1ccccc1C(=O)Nc1ncc([N+](=O)[O-])s1` [compound 16, 2-((5-Nitrothiazol-2-yl)carbamoyl)benzoic Acid]: the MIC in data set [2] (120 h) was greater than 20 µM. In addition, the “activity against M. tuberculosis (in words)” value in data set [2] was “no activity”. The “TC50” value with Vero cells is greater than 50 µM.
In data set [1], `O=C(Nc1ncc([N+](=O)[O-])s1)C1CCCCC1` [compound 28, N-(5-Nitrothiazol-2-yl)cyclohexanecarboxamide] yielded a Vd of 0.68 ± 0.12 L/kg, a clearance of 4.19 ± 0.258 L/h/kg, a bioavailability of 17.5 ± 4.2% and an AUC of 0.418 ± 0.096 µg·h/mL. For the same compound, in [2], the MIC was greater than 20 µM and the “activity against M. tuberculosis (in words)” value is reported as “loss of activity”.
As for `O=C(Nc1ncc([N+](=O)[O-])s1)c1ccccn1` [compound 19, N-(5-Nitrothiazol-2-yl)picolinamide], the MIC in the data set on S. aureus RN4220 is greater than 100 µM; in data set [2] (120 h), 2.4 ± 0.0071 µM (≈ 0.601 µg/mL); with E. coli DH5α, greater than 100 µM; in the data set on S. cerevisiae Y187, 12.5 µM (≈ 3.13 µg/mL); in the data set with P. aeruginosa BAA 47 PA0, greater than 100 µM; with B. subtilis Marburg, 3.1 µM (≈ 0.776 µg/mL). Also, the “activity against M. tuberculosis (in words)” value in [2] is “improved activity”. Also, in the data set on M. smegmatis mc^2155, the “susceptibility of M. smegmatis (in words)” value is reported as “sensitive”. For the same compound, the “susceptibility of S. cerevisiae (in words)” value in the data set with S. cerevisiae Y187 is listed as “sensitive”. For the same compound, the “bactericidal activity under nonreplicating conditions (in words)” value in [6] is listed as “bactericidal activity”. Moreover, the “concentration at which bactericidal, nonreplicating M. tuberculosis” value in [6] is no more than 1.25 × MIC. Further, the “TC50” value with Vero cells was 20 µM. Also, the “bactericidal activity against replicating M. tuberculosis (in words)” value in [3] is given as “bactericidal”. Moreover, the “concentration at which bactericidal, replicating M. tuberculosis” value in [3] is on record as no less than 5 times the MIC.
In the case of `O=C(Nc1ncc(C(=O)O)s1)c1ccccn1` [compound 51, 2-(Picolinamido)thiazole-5-carboxylic Acid], in data set [2], the MIC is greater than 20 µM and the “activity against M. tuberculosis (in words)” value was “inactive”. The “TC50” value in the data set with Vero cells is greater than 50 µM.
As to `COc1cccnc1C(=O)Nc1ncc([N+](=O)[O-])s1` [compound 24, 3-Methoxy-N-(5-nitrothiazol-2-yl)picolinamide], in data set [2] (120 h), the MIC is greater than 20 µM. Besides, the “activity against M. tuberculosis (in words)” value in [2] is “inactive”. For the same compound, the “TC50” value in the data set on Vero cells amounted to 37 µM.
For the compound `O=C(Nc1nc(-c2ccccn2)cs1)c1ccccn1` [compound 52, N-(4-(Pyridin-2-yl)thiazol-2-yl)picolinamide], in data set [2], the MIC is greater than 20 µM and the “activity against M. tuberculosis (in words)” value is “inactive”. The “TC50” value in the data set with Vero cells amounted to 15 µM.
In data set [2] (120 h), `CC(C)(C)OC(=O)Nc1ccccc1C(=O)Nc1ncc([N+](=O)[O-])s1` [compound 10, tert-Butyl (2-((5-nitrothiazol-2-yl)carbamoyl)phenyl)carbamate] displayed an MIC of 17 ± 4.2 µM (≈ 6.19 µg/mL). In data set [2], the “activity against M. tuberculosis (in words)” value was “showed activity”. Further, in the data set on Vero cells, the “TC50” value turned out to be 6.6 µM.
